Experimental data of several laboratories.
TSSK1B: Testis-specific serine/threonine-protein kinase 1 (TSSK1B, Homo sapiens, UniProt Q9BXA7)
mraY: mraY (Staphylococcus aureus, UniProt Q2FZ93)

With `Cc1cc(-c2ccnc3[nH]cc(F)c23)cc(F)c1[C@@]1(O)[C@H](C)CN(C(=O)CN)C[C@@H]1C` the remaining activity was 13.5% (Rho-associated protein kinase 1 (ROCK1, Homo sapiens, UniProt Q13464); enzyme activity, inhibitor; 0.1 µM).
The remaining binding of `C[C@]1(O)CCCN(c2nc(Nc3ccc(S(=O)(=O)N[C@H]4CC[C@H](CN5CCN(c6ccc(C7CCC(=O)NC7=O)cc6F)CC5)CC4)cc3Cl)ncc2C(F)(F)F)C1` (stereo partly shown) is reported as 99% (Aurora kinase C (AURKC, Homo sapiens, UniProt Q9UQB9); binding, competition with immobilised ligand; 1 µM).
`CCCCC(=O)Nc1ccc(-c2ccc3ncn(CCC)c(=O)c3c2)cn1` gave a remaining binding of 99% (Atypical kinase COQ8B, mitochondrial (COQ8B, Homo sapiens, UniProt Q96D53); binding, competition with immobilised ligand; 0.5 µM).
For `COc1ccc2oc(-c3ccc4nc(N)oc4c3)c/c(=N\c3ccccc3NC(=O)CCN)c2c1`, the remaining binding was 100% (TSSK1B; binding; 1 µM).
`C1=C/COCc2cc(ccc2OCCN2CCCC2)Nc2nccc(n2)-c2cccc(c2)COC/1` has a remaining binding of 63% (Activin receptor type-2B (ACVR2B, Homo sapiens, UniProt Q13705); binding; 0.1 µM).
The remaining activity of `Cc1n[nH]c2ccc3nc(-c4ccc(C(=O)NCCN(C)C)cc4F)c4c(c3c12)CCCC4` is reported as 13% (Receptor-type tyrosine-protein kinase FLT3 (FLT3, Homo sapiens, UniProt P36888, ITD); enzyme activity, inhibitor, radiometric; 0.5 µM).
The inhibition of `CCN1/C(=C/C(C)=O)Sc2ccc(F)cc21` is reported as 0% (B2 bradykinin receptor (BDKRB2, Homo sapiens, UniProt P30411); ligand displacement, radioligand; 10 µM).
With `N#Cc1ccc(NC(=O)Nc2ccccc2)cc1` the remaining binding was 83% (TSSK1B; cell-free assay, competition with immobilised ligand; 25 µM).
For `C[C@H](NC(=O)C(=O)Nc1ccccc1C(C)(C)C)C(=O)N[C@@H](CC(=O)O)C(=O)COc1c(F)c(F)cc(F)c1F`, the kinact/KI was 19200 M⁻¹ s⁻¹ (Caspase-4 (CASP4, Homo sapiens, UniProt P49662); enzyme activity, inhibitor).
With `CCCC[C@H](NC(=O)[C@H](Cc1c[nH]c2ccccc12)N(C)C(=O)C1(O)C[C@H](O)[C@@H](NC(C)=O)[C@H]([C@H](O)[C@H](O)CO)O1)C(=O)N[C@@H](CC(=O)O)C(=O)N[C@@H](Cc1cccc(Br)c1)C(N)=O` (stereo partly shown) the Emax was 102% (Gastrin/cholecystokinin type B receptor (CCKBR, Homo sapiens, UniProt P32239); β-arrestin recruitment, agonist; HTLA).
`CCCCCCC#Cc1cncc(-c2nnc(SCc3ccc([N+](=O)[O-])o3)n2CCO)c1` has an inhibition of 61% (mraY; cell-free assay, inhibitor; 250 µM).
`Cc1cc(S(=O)(=O)N[C@H]2CC[C@H](CN3CCN(c4ccc(C5CCC(=O)NC5=O)cc4F)CC3)CC2)ccc1Nc1ncc(C(F)(F)F)c(N2CCC[C@](C)(O)C2)n1` (stereo partly shown) gave a remaining binding of 28% (Serine/threonine-protein kinase DCLK3 (DCLK3, Homo sapiens, UniProt Q9C098); binding, competition with immobilised ligand; 1 µM).
`CCCCCCC#Cc1cncc(-c2nnc(SC[C@H]3O[C@@H](n4ccc(=O)[nH]c4=O)[C@H](O)[C@@H]3O)n2CCO)c1` gave an inhibition of 22% (mraY; cell-free assay, inhibitor; 250 µM).
The inhibition of `NC/C(=C\F)COc1cccc(Cn2c(=S)[nH]c(=O)c3[nH]cnc32)c1` is reported as < 50% (B1 bradykinin receptor (BDKRB1, Homo sapiens, UniProt P46663); ligand displacement, radioligand; 10 µM).
The remaining binding of `C[C@]1(O)CCCN(c2nc(Nc3ccc(S(=O)(=O)N[C@H]4CC[C@H](CN5CCN(c6ccc(C7CCC(=O)NC7=O)cc6F)CC5)CC4)cc3F)ncc2C(F)(F)F)C1` (stereo partly shown) is reported as 74% (BMP-2-inducible protein kinase (BMP2K, Homo sapiens, UniProt Q9NSY1); binding, competition with immobilised ligand; 1 µM).
With `CCCCCCC#Cc1cncc(-c2nnc(SCc3ccc(Cl)cc3)n2CCCN)c1` the inhibition was 34% (mraY; cell-free assay, inhibitor; 250 µM).
